The values that follow come from ChEMBL document CHEMBL1141540, “Design, synthesis, and evaluation of 1-(N-benzylamino)-2-phenyl-3-(1H-1,2,4-triazol-1-yl)propan-2-ols as antifungal agents” (2008).

SMILES strings stand for the structures. ≈ marks a conversion by molar mass, not a printed value.

One assay relates to Candida albicans. Nature of the assay: Antifungal activity against Candida albicans CA98001. The class given is functional. The essentials: (§1)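 Growth-inhibition screen against the named strain, following a previously published protocol. The read-out is MIC80, reported in ng mL⁻¹. Fluconazole and itraconazole served as positive controls.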
For the next assay, the system named is Aspergillus fumigatus. Put plainly: Antifungal activity against Aspergillus fumigatus AF98003. The class given is functional. The method in brief: as §1

With `CN(Cc1ccc(C#N)cc1)CC(O)(Cn1cncn1)c1ccc(Cl)cc1Cl` (stereo not drawn), the MIC80 stood at 0.00037 µg/mL (≈ 0.000889 µM) with Candida albicans and 2.41 µg/mL (≈ 5.79 µM) in the assay with Aspergillus fumigatus.
On to `CN(Cc1ccc(C(F)(F)F)cc1)CC(O)(Cn1cncn1)c1ccc(Cl)cc1Cl` (stereo not drawn), for which the MIC80 with Candida albicans stood at 0.03 µg/mL (≈ 0.0653 µM); in the assay with Aspergillus fumigatus, 21.1 µg/mL (≈ 46 µM).
Take `O=[N+]([O-])c1ccc(CNCC(O)(Cn2cncn2)c2ccc(Cl)cc2Cl)cc1` (stereo not drawn): the MIC80 was 0.006 µg/mL (≈ 0.0142 µM) in the assay on Candida albicans and 27 µg/mL (≈ 64 µM) in the assay on Aspergillus fumigatus.
With `Nc1ccc(CNCC(O)(Cn2cncn2)c2ccc(Cl)cc2Cl)cc1` (stereo not drawn), the MIC80 in the assay on Candida albicans worked out at 18.8 µg/mL (≈ 48 µM); with Aspergillus fumigatus, 3.06 µg/mL (≈ 7.8 µM).
In the assay on Aspergillus fumigatus, `CCC(C)n1ncn(-c2ccc(N3CCN(c4ccc(OC[C@H]5CO[C@](Cn6cncn6)(c6ccc(Cl)cc6Cl)O5)cc4)CC3)cc2)c1=O` (stereo partly drawn) [ITRACONAZOLE] displayed an MIC80 of 0.42 µg/mL (≈ 0.595 µM).
Regarding `CN(Cc1ccc(N)cc1)CC(O)(Cn1cncn1)c1ccc(Cl)cc1Cl` (stereo not drawn), the MIC80 with Candida albicans was 0.029 µg/mL (≈ 0.0714 µM); against Aspergillus fumigatus it was 2.32 µg/mL (≈ 5.71 µM).
In the case of `N#Cc1ccc(CNCC(O)(Cn2cncn2)c2ccc(Cl)cc2Cl)cc1` (stereo not drawn), the MIC80 is 0.0028 µg/mL (≈ 0.00696 µM) against Candida albicans and 4.02 µg/mL (≈ 9.99 µM) against Aspergillus fumigatus.
For `CN(Cc1ccc([N+](=O)[O-])cc1)CC(O)(Cn1cncn1)c1ccc(Cl)cc1Cl` (stereo not drawn), in that order: 0.0006 µg/mL (≈ 0.00138 µM) and 1.96 µg/mL (≈ 4.49 µM).
The corresponding values for `OC(CNCc1ccc(C(F)(F)F)cc1)(Cn1cncn1)c1ccc(Cl)cc1Cl` (stereo not drawn) are 0.024 µg/mL (≈ 0.0539 µM) and 24 µg/mL (≈ 54 µM).
As to `OC(Cn1cncn1)(Cn1cncn1)c1ccc(F)cc1F` [FLUCONAZOLE], in the assay on Candida albicans, the MIC80 turned out to be 0.19 µg/mL (≈ 0.62 µM).
